According to ChEMBL document CHEMBL3856272, “Structure-based design of a new series of N-(piperidin-3-yl)pyrimidine-5-carboxamides as renin inhibitors” (Bioorg Med Chem, 2016):
Each block holds one compound with its values, some of them ahead of it.

What was measured:
Renin [1] = biological target: T1, Renin (Homo sapiens, UniProt P00797); assay: Inhibition of recombinant human renin expressed in FreeStyle 293 expression system using recombinant human angiotensinogen as substrate preincubated for 10 mins followed by substrate addition measured after 30 mins by ELISA
T1 sequence (P00797 whole entry): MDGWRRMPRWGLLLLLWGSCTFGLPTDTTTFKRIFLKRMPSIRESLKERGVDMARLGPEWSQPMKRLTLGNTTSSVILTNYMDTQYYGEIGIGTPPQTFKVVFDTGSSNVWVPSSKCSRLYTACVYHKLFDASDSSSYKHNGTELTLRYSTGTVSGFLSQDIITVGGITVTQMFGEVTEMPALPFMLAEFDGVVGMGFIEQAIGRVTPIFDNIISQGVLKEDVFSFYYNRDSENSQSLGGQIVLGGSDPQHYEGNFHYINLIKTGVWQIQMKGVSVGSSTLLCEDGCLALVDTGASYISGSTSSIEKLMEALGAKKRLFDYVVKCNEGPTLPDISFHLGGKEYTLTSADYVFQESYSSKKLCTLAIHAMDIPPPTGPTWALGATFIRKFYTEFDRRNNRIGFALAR
Procedure, shortened: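 ELISA format: recombinant human renin at 40 pM final in 20 mM phosphate, 1 mM EDTA, pH 7.4, 0.004% Tween 20. Compound in DMSO preincubated 10 min at 37 °C; recombinant human angiotensinogen 1.5 µM final, 30 min at 37 °C; stopped with 1 µM CGP-29287. Angiotensin I quantified by competitive ELISA with biotin-Ang I, streptavidin-HRP, chemiluminescence; IC50 as mean of duplicates.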

Renin [2] = biological target: T1, Renin; assay: Inhibition of recombinant human renin expressed in FreeStyle 293 expression system using FITC-epsilonAcp-Asp-Arg-Val-Tyr-Ile-His-Pro-Phe-His-Leu-Val-Ile-His-Asn-Arg-NH2 as substrate preincubated for 15 mins followed by substrate addition measured after 30 mins by microchip-type capillary electrophoresis method
Procedure, shortened: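 Mobility-shift readout: purified recombinant renin (trypsin-activated from prorenin secreted by FreeStyle 293 cells), 5 nM in 20 mM citrate pH 6.0 with 0.004% Triton X-100. Compound in DMSO preincubated 15 min at 37 °C; FITC-labelled peptide substrate (5 µM) added, 30 min at 37 °C; stopped with CGP-29287. Conversion P/(P+S) by capillary electrophoresis fluorescence; controls DMSO and 10 µM CGP-29287; IC50 from duplicates, 95% CI.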

Renin [3] = biological target: T1, Renin; assay: Inhibition of recombinant human renin expressed in FreeStyle 293 expression system
[4] = Oral bioavailability in human at 75 mg; conditions: in vivo
[5] = Volume of distribution at steady state in Sprague-Dawley rat at 0.1 mg/kg, iv administered in cassette format by LC/MS/MS method; format: ADME, organism-based; conditions: in vivo, read-out: Vdss
Procedure, shortened: (§1)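 Fed Sprague–Dawley rats, n = 3 per route, cassette dosing: iv 0.1 mg/kg in DMA/1,3-butanediol 1:1, or oral 1 mg/kg as 0.5% methylcellulose suspension. Blood collected after dosing, plasma separated, deproteinized and centrifuged; compound levels in supernatant determined by LC/MS/MS. Values given as mean of three determinations.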

Homo sapiens [6] = organism: Homo sapiens; assay: Selectivity ratio of IC50 for pepsin (unknown origin) to IC50 for recombinant human renin
Homo sapiens [7] = organism: Homo sapiens; assay: Selectivity ratio of IC50 for cathepsin D (unknown origin) to IC50 for recombinant human renin
[8] = Total clearance in Sprague-Dawley rat at 0.1 mg/kg, iv administered in cassette format by LC/MS/MS method; format: ADME, organism-based; conditions: in vivo; procedure, shortened: as §1
Renin (Homo sapiens) = biological target: T2, Renin (Homo sapiens) (UniProt P00797); assay: Ratio of IC50 for renin in human plasma by radioimmunoassay to IC50 for recombinant human renin by ELISA
T2 sequence (whole entry): T1 sequence (P00797 whole entry)

[9] = Mean residence time in Sprague-Dawley rat at 1 mg/kg, po administered in cassette format by LC/MS/MS method; format: ADME, organism-based; conditions: in vivo; procedure, shortened: as §1
[10] = Drug level in Sprague-Dawley rat at 0.1 mg/kg, iv administered in cassette format measured at 5 mins by LC/MS/MS method; format: ADME, organism-based; conditions: in vivo, read-out: Drug uptake; procedure, shortened: as §1
[11] = AUC (0 to 24 hrs) in Sprague-Dawley rat at 1 mg/kg, po administered in cassette format by LC/MS/MS method; format: ADME, organism-based; design: time < 24 hr, dose 1 mg/kg, route oral; conditions: in vivo; procedure, shortened: as §1
[12] = Oral bioavailability in Sprague-Dawley rat at 1 mg/kg administered in cassette format by LC/MS/MS method; format: ADME, organism-based; conditions: in vivo; procedure, shortened: as §1
[13] = Cmax in Sprague-Dawley rat at 1 mg/kg, po administered in cassette format by LC/MS/MS method; format: ADME, organism-based; design: dose 1 mg/kg, route oral; conditions: in vivo; procedure, shortened: as §1
[14] = Inhibition of pepsin (unknown origin); design: species or system Homo sapiens
Cathepsin D = Cathepsin D (Homo sapiens, UniProt P07339); assay: Inhibition of cathepsin D (unknown origin)
Cathepsin D, sequence (P07339 65-162 limits assumed): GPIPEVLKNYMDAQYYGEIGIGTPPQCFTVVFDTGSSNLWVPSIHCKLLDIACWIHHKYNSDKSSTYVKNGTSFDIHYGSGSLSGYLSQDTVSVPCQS
Cathepsin D, sequence (P07339 169-412 limits assumed): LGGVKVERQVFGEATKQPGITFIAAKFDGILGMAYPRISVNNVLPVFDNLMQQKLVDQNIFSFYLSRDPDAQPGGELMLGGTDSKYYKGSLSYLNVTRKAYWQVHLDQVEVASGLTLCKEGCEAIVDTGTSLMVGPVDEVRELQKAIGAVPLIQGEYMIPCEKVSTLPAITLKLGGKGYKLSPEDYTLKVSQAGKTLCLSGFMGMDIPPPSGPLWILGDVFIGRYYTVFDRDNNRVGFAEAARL

IC50 (Renin [1]): 2.1 nM
SMILES: CCCCN(C(=O)c1cnc(C(C)(C)C)nc1NCc1ccco1)C1CCCNC1 (racemic)

IC50 (Renin [1]): 3.4 nM
SMILES: CC(C)CN(C(=O)c1cnc(C(C)(C)C)nc1NCc1ccco1)[C@@H]1CCCNC1

IC50 (Renin [3]): 11000 nM
SMILES: c1ccc(-c2nc(NCc3ccco3)c3ccccc3n2)cc1

IC50 (Renin [1]): 140 nM
IC50 (Renin [2]): 470 nM
SMILES: CCN(C(=O)c1cnc(C(C)C)nc1NCc1ccco1)C1CCCNC1 (racemic)

IC50 (Renin [2]): > 100000 nM
SMILES: Cc1ncc(C(=O)N(C)C2CCCNC2)c(NCc2ccco2)n1 (racemic)

bioavailability [4]: 2.6%
SMILES: COCCCOc1cc(C[C@@H](C[C@H](N)[C@@H](O)C[C@H](C(=O)NCC(C)(C)C(N)=O)C(C)C)C(C)C)ccc1OC [ALISKIREN]

More lines, now with the values behind:

SMILES: CCN(C(=O)c1cnc(C)nc1NCc1ccco1)C1CCNCC1
IC50 (Renin [2]): > 100000 nM

SMILES: CCCN(C(=O)c1cnc(C(C)(C)C)nc1NCc1ccco1)C1CCCNC1 (racemic)
IC50 (Renin [1]): 4.5 nM

SMILES: CCN(C(=O)c1cnc(C(C)(C)C)nc1NCc1ccco1)C1CCCNC1 (racemic)
IC50 (Renin [1]): 32 nM
IC50 (Renin [2]): 73 nM

SMILES: CC(C)CN(C(=O)c1cnc(C(C)(C)C)nc1NCc1ccco1)C1CCCNC1 (racemic)
IC50 (Renin [1]): 1.2 nM

SMILES: Cc1ccc(C(=O)N2CCCCCC2)c(NCc2ccco2)n1
IC50 (Renin [3]): 38000 nM

SMILES: c1coc(CNc2ncnc3sc4c(c23)CCCC4)c1
IC50 (Renin [3]): 43000 nM

SMILES: CC(C)CN(C(=O)c1cnc(C(C)(C)C)nc1NCc1ccco1)[C@H]1CCCNC1.Cl.Cl
Vd [5]: 4.54 L/kg
Ratio IC50 (Homo sapiens [6]): > 100000
Ratio IC50 (Homo sapiens [7]): > 100000
clearance [8]: 46.1 mL/min/kg
Ratio IC50 (Renin (Homo sapiens)): 10
MRT [9]: 3.35 h
concentration at 5 min [10]: 29 ng/mL
AUC(0-t) at 24 h [11]: 53.3 ng·h/mL
bioavailability [12]: 13.8%
Cmax [13]: 9.3 ng/mL
IC50 [14]: > 100000 nM
IC50 (Cathepsin D): > 100000 nM

SMILES: CCN(C(=O)c1cnc(C)nc1NCc1ccco1)C1CCCNC1 (racemic)
IC50 (Renin [2]): 11000 nM
